LMPTP inh: LMPTP (human) inhibition; P24666; recombinant LMPTP-A, OMFP fluorogenic substrate, fluorescence intensity; inhibition, % at 20 µM; 0.22% of 360,000 active; AID 651560;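 active = compounds that cut the enzyme signal by at least half of the control window in the single-dose screen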
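Test system: LMPTP-A phosphatase enzyme. Amount: LMPTP-A at 0.625 nM final in the reaction. Reagent: OMFP substrate, 400 µM final. Times: 50 min at room temperature. Signal: endpoint fluorescence intensity from OMFP dephosphorylation. Read-out basis: % inhibition. Benchmarks: no-enzyme and uninhibited controls.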
DNMT1 inh: inhibitors of human DNMT1 | AID 588458 | inhibition (reported as % activation of signal), % at 10 µM | 0.83% of 360,000 active | P26358 | DNMT1 molecular beacon, Hinp1I cleavage, fluorescence; in the data active = inhibition above about 50%
Target sequence (P26358 504-1616 limits assumed): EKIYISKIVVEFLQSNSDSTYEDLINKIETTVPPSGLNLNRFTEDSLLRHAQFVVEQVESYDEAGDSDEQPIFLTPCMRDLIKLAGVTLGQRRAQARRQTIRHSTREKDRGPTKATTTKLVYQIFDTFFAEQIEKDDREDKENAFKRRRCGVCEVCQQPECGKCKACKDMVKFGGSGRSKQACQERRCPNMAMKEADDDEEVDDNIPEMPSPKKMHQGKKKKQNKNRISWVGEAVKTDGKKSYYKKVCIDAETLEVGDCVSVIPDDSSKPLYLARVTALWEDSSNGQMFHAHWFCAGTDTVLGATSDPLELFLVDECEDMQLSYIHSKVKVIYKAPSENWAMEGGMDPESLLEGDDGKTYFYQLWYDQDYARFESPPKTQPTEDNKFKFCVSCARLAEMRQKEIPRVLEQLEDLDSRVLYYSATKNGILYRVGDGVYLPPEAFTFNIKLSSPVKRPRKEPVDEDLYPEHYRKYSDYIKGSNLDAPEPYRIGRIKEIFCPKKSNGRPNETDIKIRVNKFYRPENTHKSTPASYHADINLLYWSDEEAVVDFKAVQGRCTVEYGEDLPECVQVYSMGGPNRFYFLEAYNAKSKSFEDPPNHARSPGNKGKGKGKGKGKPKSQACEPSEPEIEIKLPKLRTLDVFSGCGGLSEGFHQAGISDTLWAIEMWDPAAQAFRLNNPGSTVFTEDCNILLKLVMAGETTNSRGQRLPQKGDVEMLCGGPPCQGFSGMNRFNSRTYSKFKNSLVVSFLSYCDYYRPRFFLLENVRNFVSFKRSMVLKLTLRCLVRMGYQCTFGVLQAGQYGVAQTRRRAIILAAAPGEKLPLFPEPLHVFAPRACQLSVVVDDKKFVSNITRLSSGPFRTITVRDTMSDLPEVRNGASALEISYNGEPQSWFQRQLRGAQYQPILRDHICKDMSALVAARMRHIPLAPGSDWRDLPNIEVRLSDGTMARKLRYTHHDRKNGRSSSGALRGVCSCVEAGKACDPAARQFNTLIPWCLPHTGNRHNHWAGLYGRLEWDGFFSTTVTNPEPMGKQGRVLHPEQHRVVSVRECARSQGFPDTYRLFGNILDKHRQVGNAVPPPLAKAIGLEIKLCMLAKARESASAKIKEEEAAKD
NadD block: inhibitors of Staphylococcus aureus NadD; purified NadD enzyme, colorimetric absorbance read-out; inhibition, % at 20 µM; 0.78% of 360,000 active; AID 602399; in the data active = inhibition above about 26%
Scp-1 inhibitor: Scp-1 (human) phosphatase inhibition | 0.88% of 340,000 active | AID 493091 | inhibition, % at 20 µM | Recombinant Scp1, phosphopeptide, malachite green phosphate absorbance | Q9GZU7;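 active = inhibition above about 50% at 20 µM, limit read from the data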
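Material: truncated SCP-1 phosphatase (76-261aa) / Buffer or medium: 50 mM Tris acetate pH 5.5, 0.005% Tween-20, 10 mM MgCl2 / Compound dosing: one concentration, 20 µM, with 1.0% DMSO / Incubation: 45 min room-temperature reaction, 5 min colour, 30 min stabiliser / Detection: colorimetric free-phosphate detection, absorbance 630 nm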
SUMO1-SIM PPI: modulators of human SUMO1-mediated protein-protein interactions; 0.33% of 360,000 active; P63165; SUMO1 binding to a labelled peptide, TR-FRET, 1 h; inhibition, % at 20 µM; in the data active = inhibition above about 37%
STEP inh: STEP (human) phosphatase inhibition; 0.25% of 360,000 active; P54829; AID 588621; inhibition, % at 20 µM; recombinant STEP, OMFP fluorogenic substrate, fluorescence;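 active = inhibition at 20 µM, scaled per plate between control wells, above about 37%, limit read from the data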
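System: isolated STEP enzyme; schedule: 20 min enzyme reaction at room temperature, protected from light; medium: Bis-Tris buffer pH 6.0, 2.5 mM DTT, 0.005% Tween 20; signal: fluorescence, 480/540 nm; dosing: single compound dose of 20 µM, 1% DMSO final; also added: OMFP substrate, 25 µM final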
DNMT1 interf DR: counter-screen for DNMT1 inhibitors: spectral interference, dose response; shares compounds with DNMT1 inh; molecular beacon fluorescence; IC50, µM; 200 tested, under 10 active; AID 602382; call rule not given here
DNMT1 confirm: confirmation of human DNMT1 inhibitors | shares compounds with DNMT1 inh | DNMT1 molecular beacon HinP1I cleavage, fluorescence | inhibition, % at 10 µM | 8% of 2,300 active | AID 602385;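 active = average inhibition of at least 30% in the single-concentration confirmation test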
DNMT1 interf: counter-screen for DNMT1 inhibitors: spectral interference | shares compounds with DNMT1 inh | DNMT1 molecular beacon spectral interference counterscreen, fluorescence 485/520 | activation (fluorescence interference), % at 10 µM | 1% of 2,300 active;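 active = activation of at least 30% at 10 µM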;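 note: DNMT1 catalytic domain with a HinP1I cleavage step and a FAM/dabcyl DNA beacon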
A number is an active result. This is a sample that favours compounds with a hit; in the whole collection about 2.4% have one here.

CCn1c2ccccc2c2cc(NC(=O)CSc3nnc(-c4ccc(OC)c(OC)c4)n3N)ccc21 was read as LMPTP inh inactive, DNMT1 inh inactive, NadD block inactive, Scp-1 inhibitor inactive, SUMO1-SIM PPI inactive and STEP inh inactive.
CCOC(=O)CCCCC(=O)NC(CO)C(=O)NC (stereo unspecified) was read as LMPTP inh inactive, DNMT1 inh 59, NadD block inactive, Scp-1 inhibitor inactive, SUMO1-SIM PPI inactive, STEP inh inactive, DNMT1 confirm inactive and DNMT1 interf inactive.
For Cc1cc(NC(=O)CSc2ncc(C(=O)O)n2-c2ccc(F)cc2)no1 the results were LMPTP inh inactive, DNMT1 inh inactive, NadD block inactive, Scp-1 inhibitor inactive, SUMO1-SIM PPI inactive and STEP inh inactive.
For Cc1cc(C)c2c(N)c3cccc(C)c3nc2n1 the results were LMPTP inh inactive, DNMT1 inh 73, NadD block inactive, Scp-1 inhibitor inactive, SUMO1-SIM PPI inactive, STEP inh inactive, DNMT1 interf DR inactive, DNMT1 confirm 40 and DNMT1 interf inactive.
For Clc1ccccc1Cc1noc(CN2CCCCC2CCc2ccccn2)n1 (stereo unspecified) the results were LMPTP inh inactive, DNMT1 inh inactive, NadD block inactive, Scp-1 inhibitor inactive, SUMO1-SIM PPI inactive and STEP inh inactive.
O=C(OCc1ccc([N+](=O)[O-])cc1)c1cc(=O)c2ccccc2o1 was read as LMPTP inh inactive, DNMT1 inh inactive, NadD block inactive, Scp-1 inhibitor inactive, SUMO1-SIM PPI inactive and STEP inh inactive.
Cc1ccc2nc(NC(=O)/C=C/c3ccc4c(c3)OCO4)sc2c1 was read as LMPTP inh inactive, DNMT1 inh 56.3, NadD block inactive, Scp-1 inhibitor inactive, SUMO1-SIM PPI inactive, STEP inh inactive, DNMT1 confirm inactive and DNMT1 interf inactive.
CCCN(C(=O)CCl)C1=CCCCC1 was read as LMPTP inh inactive, DNMT1 inh inactive, NadD block inactive, Scp-1 inhibitor inactive, SUMO1-SIM PPI inactive and STEP inh inactive.
Screening Cc1cc(=O)oc2c(C)c(OC(C)C(=O)NC(Cc3c[nH]c4ccc(O)cc34)C(=O)O)ccc12 (stereo unspecified) returned LMPTP inh inactive, DNMT1 inh 85, NadD block inactive, Scp-1 inhibitor inactive, SUMO1-SIM PPI inactive, STEP inh inactive, DNMT1 confirm inactive and DNMT1 interf inactive.
For CC(C)(C)OC(=O)NCCCCCNC(=O)c1[nH]cnc1C(=O)Nc1ccc(Cl)cc1 the results were LMPTP inh inactive, DNMT1 inh inactive, NadD block inactive, Scp-1 inhibitor inactive, SUMO1-SIM PPI inactive and STEP inh inactive.
For Fc1cccc(NCCc2c[nH]c3ccccc23)n1 the results were LMPTP inh inactive, DNMT1 inh inactive, NadD block inactive, Scp-1 inhibitor inactive, SUMO1-SIM PPI inactive and STEP inh inactive.
For CC(C)(C)CN1CCNC[C@H]1Cc1ccc(O)cc1 the results were LMPTP inh inactive, DNMT1 inh 76, NadD block inactive, Scp-1 inhibitor inactive, SUMO1-SIM PPI inactive, STEP inh inactive, DNMT1 confirm inactive and DNMT1 interf inactive.
`COCc1ccc2oc(C(=O)O)cc2c1` gave LMPTP inh inactive, DNMT1 inh inactive, NadD block inactive, Scp-1 inhibitor inactive, SUMO1-SIM PPI inactive and STEP inh inactive.
For O=C(Nc1cccc(S(=O)(=O)N2CCCC2)c1)c1ccc2c(c1)OCO2 the results were LMPTP inh inactive, DNMT1 inh 95, NadD block inactive, Scp-1 inhibitor inactive, SUMO1-SIM PPI inactive, STEP inh inactive, DNMT1 confirm inactive and DNMT1 interf inactive.
For CCOC(=O)C1C(=O)CC(=O)CC1CC(C)SCC (stereo unspecified) the results were LMPTP inh inactive, DNMT1 inh 79.0, NadD block inactive, Scp-1 inhibitor inactive, SUMO1-SIM PPI inactive, STEP inh inactive, DNMT1 confirm inactive and DNMT1 interf inactive.
CC1(OC(=O)CCc2ccccc2)C(=O)C=C2C=C3CCCN3C=C2C1=O (stereo unspecified) was read as LMPTP inh inactive, DNMT1 inh 77, NadD block inactive, Scp-1 inhibitor inactive, SUMO1-SIM PPI inactive, STEP inh inactive, DNMT1 confirm inactive and DNMT1 interf inactive.
For COc1ccccc1C(=O)NC(=S)Nc1ccc(N2CCCC2)cc1 the results were LMPTP inh inactive, DNMT1 inh 68, NadD block inactive, Scp-1 inhibitor inactive, SUMO1-SIM PPI inactive, STEP inh inactive, DNMT1 confirm inactive and DNMT1 interf inactive.
Screening O=c1c([N+](=O)[O-])cn(Cc2ccccc2)c(=O)n1Cc1ccccc1 returned LMPTP inh inactive, DNMT1 inh inactive, NadD block inactive, Scp-1 inhibitor inactive, SUMO1-SIM PPI inactive and STEP inh inactive.
For Cc1nc(SCC(=O)N2CCOCC2)c2c3c(sc2n1)CCC3 the results were LMPTP inh inactive, DNMT1 inh inactive, NadD block inactive, Scp-1 inhibitor inactive, SUMO1-SIM PPI inactive and STEP inh inactive.
O=C(NCc1ccccc1)c1ccc(COCC(F)(F)F)o1 was read as LMPTP inh inactive, DNMT1 inh inactive, NadD block inactive, Scp-1 inhibitor inactive, SUMO1-SIM PPI inactive and STEP inh inactive.
Screening Nc1cc2c3ccccc3ccc2c2ccccc12 returned LMPTP inh inactive, DNMT1 inh 91, NadD block inactive, Scp-1 inhibitor inactive, SUMO1-SIM PPI inactive, STEP inh inactive, DNMT1 confirm inactive and DNMT1 interf inactive.
Screening N#Cc1ccc(CSc2nnc(NC(=O)CCc3nc4ccccc4c(=O)[nH]3)s2)cc1 returned LMPTP inh inactive, DNMT1 inh 68, NadD block inactive, Scp-1 inhibitor inactive, SUMO1-SIM PPI inactive, STEP inh inactive, DNMT1 confirm inactive and DNMT1 interf inactive.
Screening CN(C)C(CNC(=O)C1CC(=O)N(c2cccc(C(F)(F)F)c2)C1)c1ccccc1 (stereo unspecified) returned LMPTP inh inactive, DNMT1 inh 91, NadD block inactive, SUMO1-SIM PPI inactive, STEP inh inactive, DNMT1 confirm inactive and DNMT1 interf inactive.
For COc1ccc(O)c(C(=O)c2cnn(C(=O)c3ccc(C)cc3)c2)c1 the results were LMPTP inh inactive, DNMT1 inh 55, NadD block inactive, Scp-1 inhibitor inactive, SUMO1-SIM PPI inactive, STEP inh inactive, DNMT1 confirm inactive and DNMT1 interf inactive.
